Experimental data as given in the M2OR odorant receptor database.

Experiments:
Conditions in all cases: stereoisomer not certain
OR8B8 (Homo sapiens) = OR8B8 (Homo sapiens) (UniProt Q15620)
Method in brief: (§1)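 Assay methods differ from source to source, frequently being transient luciferase assays in mammalian cell lines. For each receptor–molecule pair, the label responsive (active) applies when the original authors judged the measured signal statistically different from baseline, and non-responsive (inactive) applies otherwise.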

OR8B8 L101P = tested on: OR8B8 L101P
Method in brief: as §1

OR8D1 C127G L194P = tested on: OR8D1 C127G L194P
Method in brief: as §1

OR8D1 L194P = tested on: OR8D1 L194P
Method in brief: as §1

OR8D2 (Homo sapiens) = OR8D2 (Homo sapiens) (UniProt Q9GZM6)
Method in brief: as §1

OR8D4 (Homo sapiens) = OR8D4 (Homo sapiens) (UniProt Q8NGM9)
Method in brief: as §1

OR8D4 C120Y R133K = tested on: OR8D4 C120Y R133K
Method in brief: as §1

OR8G1 (Homo sapiens) = OR8G1 (Homo sapiens) (UniProt Q15617)
Method in brief: as §1

OR8G5 (Homo sapiens) = OR8G5 (Homo sapiens) (UniProt Q8NG78)
Method in brief: as §1

OR8H1 (Homo sapiens) = OR8H1 (Homo sapiens) (UniProt Q8NGG4)
Method in brief: as §1

OR8H2 (Homo sapiens) = OR8H2 (Homo sapiens) (UniProt Q8N162)
Method in brief: as §1

OR8H2 H120Y Y169C V284M = tested on: OR8H2 H120Y Y169C V284M
Method in brief: as §1

OR8H3 (Homo sapiens) = OR8H3 (Homo sapiens) (UniProt Q8N146)
Method in brief: as §1

OR8H3 = tested on: OR8H3
Method in brief: as §1

OR8I2 (Homo sapiens) = OR8I2 (Homo sapiens) (UniProt Q8N0Y5)
Method in brief: as §1

OR8J1 (Homo sapiens) = OR8J1 (Homo sapiens) (UniProt Q8NGP2)
Method in brief: as §1

OR8J1 = tested on: OR8J1
Method in brief: as §1

OR8J3 (Homo sapiens) = OR8J3 (Homo sapiens) (UniProt Q8NGG0)
Method in brief: as §1

OR8J2 (Homo sapiens) = OR8J2 (Homo sapiens) (UniProt Q8NGG1)
Method in brief: as §1

Measured: odorant receptor agonist call

Sequence of OR8H1 (Homo sapiens) (Q8NGG4 whole entry): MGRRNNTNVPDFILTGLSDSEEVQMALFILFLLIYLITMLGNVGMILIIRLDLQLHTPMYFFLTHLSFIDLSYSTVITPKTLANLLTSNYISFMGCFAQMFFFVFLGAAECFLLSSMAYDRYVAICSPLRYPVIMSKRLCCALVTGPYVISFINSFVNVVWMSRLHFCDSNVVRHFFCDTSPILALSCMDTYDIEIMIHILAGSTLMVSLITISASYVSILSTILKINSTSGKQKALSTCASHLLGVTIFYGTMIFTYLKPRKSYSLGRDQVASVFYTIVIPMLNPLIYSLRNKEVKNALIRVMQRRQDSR
Sequence of OR8J1 (Homo sapiens) (Q8NGP2 whole entry): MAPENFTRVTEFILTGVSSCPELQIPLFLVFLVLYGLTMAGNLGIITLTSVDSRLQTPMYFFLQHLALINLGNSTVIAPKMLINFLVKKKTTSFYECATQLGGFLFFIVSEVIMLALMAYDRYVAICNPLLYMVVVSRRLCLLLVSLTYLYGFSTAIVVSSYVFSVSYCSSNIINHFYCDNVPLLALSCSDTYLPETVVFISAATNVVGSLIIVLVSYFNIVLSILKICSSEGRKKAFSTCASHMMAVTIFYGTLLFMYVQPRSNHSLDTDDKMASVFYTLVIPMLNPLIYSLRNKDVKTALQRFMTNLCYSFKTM
Sequence of OR8I2 (Homo sapiens) (Q8N0Y5 whole entry): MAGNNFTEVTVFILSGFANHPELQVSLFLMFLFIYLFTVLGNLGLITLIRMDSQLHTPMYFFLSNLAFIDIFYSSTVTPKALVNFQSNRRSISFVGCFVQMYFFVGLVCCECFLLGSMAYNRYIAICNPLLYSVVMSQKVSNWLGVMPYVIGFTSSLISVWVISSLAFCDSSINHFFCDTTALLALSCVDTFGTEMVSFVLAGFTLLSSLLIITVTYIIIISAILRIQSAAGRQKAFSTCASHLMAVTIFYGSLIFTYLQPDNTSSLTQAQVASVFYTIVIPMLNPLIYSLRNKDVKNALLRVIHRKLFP
Sequence of OR8D4 (Homo sapiens) (Q8NGM9 whole entry): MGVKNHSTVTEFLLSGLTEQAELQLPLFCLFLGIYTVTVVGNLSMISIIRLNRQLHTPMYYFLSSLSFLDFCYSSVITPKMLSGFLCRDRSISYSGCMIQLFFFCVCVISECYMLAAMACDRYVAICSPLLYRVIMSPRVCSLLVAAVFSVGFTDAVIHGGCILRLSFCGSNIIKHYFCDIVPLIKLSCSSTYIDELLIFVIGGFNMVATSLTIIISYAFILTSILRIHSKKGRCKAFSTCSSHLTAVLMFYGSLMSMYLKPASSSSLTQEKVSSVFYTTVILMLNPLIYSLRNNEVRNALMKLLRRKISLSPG
Sequence of OR8G5 (Homo sapiens) (Q8NG78 whole entry): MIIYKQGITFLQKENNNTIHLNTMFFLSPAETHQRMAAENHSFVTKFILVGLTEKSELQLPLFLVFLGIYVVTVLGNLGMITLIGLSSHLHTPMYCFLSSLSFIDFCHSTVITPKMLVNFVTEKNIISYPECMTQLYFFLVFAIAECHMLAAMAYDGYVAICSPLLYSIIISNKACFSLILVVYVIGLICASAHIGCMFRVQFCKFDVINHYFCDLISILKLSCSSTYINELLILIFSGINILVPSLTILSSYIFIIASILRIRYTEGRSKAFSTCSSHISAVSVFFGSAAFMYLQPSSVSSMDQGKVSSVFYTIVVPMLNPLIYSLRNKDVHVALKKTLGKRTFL
Sequence of OR8B8 (Homo sapiens) (Q15620 whole entry): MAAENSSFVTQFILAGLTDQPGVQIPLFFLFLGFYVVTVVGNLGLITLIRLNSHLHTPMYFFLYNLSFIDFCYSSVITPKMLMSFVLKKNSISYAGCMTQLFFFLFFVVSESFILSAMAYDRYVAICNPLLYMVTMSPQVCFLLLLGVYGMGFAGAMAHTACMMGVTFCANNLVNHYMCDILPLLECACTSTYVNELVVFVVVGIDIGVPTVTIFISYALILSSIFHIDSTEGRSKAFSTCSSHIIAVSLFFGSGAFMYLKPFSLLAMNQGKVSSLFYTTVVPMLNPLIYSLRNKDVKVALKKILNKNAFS
Sequence of OR8G1 (Homo sapiens) (Q15617 whole entry): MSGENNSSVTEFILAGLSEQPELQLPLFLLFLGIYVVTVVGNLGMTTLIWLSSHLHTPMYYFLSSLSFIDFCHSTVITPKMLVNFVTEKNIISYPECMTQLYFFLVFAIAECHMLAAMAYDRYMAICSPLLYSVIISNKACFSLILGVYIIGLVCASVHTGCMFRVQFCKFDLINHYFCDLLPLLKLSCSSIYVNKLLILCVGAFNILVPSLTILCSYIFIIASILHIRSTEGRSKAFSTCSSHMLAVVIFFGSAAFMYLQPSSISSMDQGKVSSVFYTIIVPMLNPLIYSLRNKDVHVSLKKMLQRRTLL
Sequence of OR8H3 (Homo sapiens) (Q8N146 whole entry): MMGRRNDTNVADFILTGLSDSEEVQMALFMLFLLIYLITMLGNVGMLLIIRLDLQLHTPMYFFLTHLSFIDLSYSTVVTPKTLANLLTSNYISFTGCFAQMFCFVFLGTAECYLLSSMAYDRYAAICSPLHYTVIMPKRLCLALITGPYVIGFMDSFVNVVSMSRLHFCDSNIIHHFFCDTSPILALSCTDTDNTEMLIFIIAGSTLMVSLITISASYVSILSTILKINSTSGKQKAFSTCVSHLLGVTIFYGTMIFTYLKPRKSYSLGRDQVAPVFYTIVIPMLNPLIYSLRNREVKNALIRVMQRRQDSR
Sequence of OR8H2 (Homo sapiens) (Q8N162 whole entry): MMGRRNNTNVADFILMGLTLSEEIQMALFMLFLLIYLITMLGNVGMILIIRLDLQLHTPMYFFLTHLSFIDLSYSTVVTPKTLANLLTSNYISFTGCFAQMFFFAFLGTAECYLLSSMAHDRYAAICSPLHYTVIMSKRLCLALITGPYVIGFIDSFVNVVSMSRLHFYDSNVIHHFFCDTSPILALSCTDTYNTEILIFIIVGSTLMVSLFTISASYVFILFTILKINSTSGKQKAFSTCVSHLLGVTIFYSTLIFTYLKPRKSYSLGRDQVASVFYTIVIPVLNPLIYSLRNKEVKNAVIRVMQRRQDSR
Sequence of OR8J3 (Homo sapiens) (Q8NGG0 whole entry): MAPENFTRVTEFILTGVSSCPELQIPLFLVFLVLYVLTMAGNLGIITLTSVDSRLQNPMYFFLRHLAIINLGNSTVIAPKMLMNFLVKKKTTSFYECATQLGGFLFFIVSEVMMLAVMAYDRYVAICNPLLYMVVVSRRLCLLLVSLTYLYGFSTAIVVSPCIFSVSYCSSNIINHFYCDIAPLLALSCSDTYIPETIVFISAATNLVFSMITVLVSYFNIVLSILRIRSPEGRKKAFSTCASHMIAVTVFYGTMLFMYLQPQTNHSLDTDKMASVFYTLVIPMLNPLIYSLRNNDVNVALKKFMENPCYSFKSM
Sequence of OR8D2 (Homo sapiens) (Q9GZM6 whole entry): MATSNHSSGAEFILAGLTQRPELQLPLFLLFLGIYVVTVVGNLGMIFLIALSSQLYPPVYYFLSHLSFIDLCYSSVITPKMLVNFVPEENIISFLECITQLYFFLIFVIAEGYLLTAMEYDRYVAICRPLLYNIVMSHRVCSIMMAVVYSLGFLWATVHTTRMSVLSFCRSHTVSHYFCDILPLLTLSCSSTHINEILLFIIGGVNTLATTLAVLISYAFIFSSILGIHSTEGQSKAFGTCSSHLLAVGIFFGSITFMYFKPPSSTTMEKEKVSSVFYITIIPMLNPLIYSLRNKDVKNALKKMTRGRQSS
Sequence of OR8J1 (as listed by the source): as the sequence (Q8NGP2 whole entry) above, with Y120C counted along it
Sequence of OR8H3 (as listed by the source): as the sequence (Q8N146 whole entry) above, with P137S counted along it
Sequence of OR8D1 L194P (as listed by the source, stated change not applied): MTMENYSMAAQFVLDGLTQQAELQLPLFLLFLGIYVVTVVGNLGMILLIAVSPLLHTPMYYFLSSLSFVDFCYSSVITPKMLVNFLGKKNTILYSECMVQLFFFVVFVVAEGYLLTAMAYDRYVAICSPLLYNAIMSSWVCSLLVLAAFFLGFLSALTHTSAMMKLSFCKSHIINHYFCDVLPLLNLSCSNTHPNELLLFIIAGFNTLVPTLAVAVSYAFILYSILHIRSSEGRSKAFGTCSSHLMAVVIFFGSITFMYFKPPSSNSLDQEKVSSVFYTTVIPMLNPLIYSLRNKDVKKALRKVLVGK
Sequence of OR8J2 (Homo sapiens) (Q8NGG1 whole entry): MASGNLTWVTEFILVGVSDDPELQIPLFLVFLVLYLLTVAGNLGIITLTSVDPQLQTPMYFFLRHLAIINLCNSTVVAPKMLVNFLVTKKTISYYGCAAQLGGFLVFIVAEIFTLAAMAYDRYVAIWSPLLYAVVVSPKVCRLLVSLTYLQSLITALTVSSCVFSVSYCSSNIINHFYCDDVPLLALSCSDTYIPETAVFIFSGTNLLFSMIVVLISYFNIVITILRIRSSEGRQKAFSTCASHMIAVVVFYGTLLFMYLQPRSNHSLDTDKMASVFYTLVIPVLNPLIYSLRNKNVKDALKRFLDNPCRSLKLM
Sequence of OR8B8 L101P (as listed by the source, stated change not applied): as the sequence (Q15620 whole entry) above, with L101P counted along it

C=CCOC(=O)Cc1ccccc1
inactive: OR8B8 (Homo sapiens) | OR8B8 L101P | OR8D1 C127G L194P | OR8D1 L194P | OR8D2 (Homo sapiens) | OR8D4 (Homo sapiens) | OR8D4 C120Y R133K | OR8G1 (Homo sapiens) | OR8G5 (Homo sapiens) | OR8H1 (Homo sapiens) | OR8H2 (Homo sapiens) | OR8H2 H120Y Y169C V284M | OR8H3 (Homo sapiens) | OR8H3 | OR8I2 (Homo sapiens) | OR8J1 (Homo sapiens) | OR8J1 | OR8J3 (Homo sapiens)

Cc1c([N+](=O)[O-])c(C)c([N+](=O)[O-])c(C(C)(C)C)c1[N+](=O)[O-]
inactive: OR8B8 (Homo sapiens) | OR8D2 (Homo sapiens) | OR8D4 (Homo sapiens) | OR8G1 (Homo sapiens) | OR8G5 (Homo sapiens) | OR8H1 (Homo sapiens) | OR8H2 (Homo sapiens) | OR8H3 (Homo sapiens) | OR8I2 (Homo sapiens) | OR8J1 (Homo sapiens) | OR8J2 (Homo sapiens) | OR8J3 (Homo sapiens)
